Experimental data as given in ChEMBL document CHEMBL3352117, “Piperazine and piperidine carboxamides and carbamates as inhibitors of fatty acid amide hydrolase (FAAH) and monoacylglycerol lipase (MAGL)” (Bioorg Med Chem, 2014).

Experiments:
[1] = molecular target: T1, Monoglyceride lipase (Homo sapiens) (UniProt Q99685); assay: Inhibition of human recombinant MAGL expressed in HEK293 cells using 2-AG as substrate assessed as remaining activity at 10 uM
T1 sequence (whole entry): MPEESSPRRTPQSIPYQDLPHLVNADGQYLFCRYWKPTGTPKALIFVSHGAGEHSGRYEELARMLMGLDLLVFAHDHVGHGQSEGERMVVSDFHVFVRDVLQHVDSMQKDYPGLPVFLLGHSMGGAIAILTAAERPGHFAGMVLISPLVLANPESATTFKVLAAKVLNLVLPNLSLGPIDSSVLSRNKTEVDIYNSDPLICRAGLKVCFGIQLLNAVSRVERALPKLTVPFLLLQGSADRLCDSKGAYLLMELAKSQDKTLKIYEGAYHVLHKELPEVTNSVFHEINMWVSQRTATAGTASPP
Outline: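 Lysates of HEK293 cells transiently overexpressing human MAGL, 2.5 ug protein per incubation, with 50 uM 2-AG substrate. Test compound at 10 uM. Remaining activity expressed as % of control, given as range, n = 2.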

[2] = molecular target: T2, Fatty-acid amide hydrolase 1 (Homo sapiens) (UniProt O00519); assay: Inhibition of human recombinant FAAH expressed in COS7 cells using anandamide as substrate assessed as remaining activity at 10 uM; assay type: cell-based; conditions: COS-7
T2 sequence (whole entry): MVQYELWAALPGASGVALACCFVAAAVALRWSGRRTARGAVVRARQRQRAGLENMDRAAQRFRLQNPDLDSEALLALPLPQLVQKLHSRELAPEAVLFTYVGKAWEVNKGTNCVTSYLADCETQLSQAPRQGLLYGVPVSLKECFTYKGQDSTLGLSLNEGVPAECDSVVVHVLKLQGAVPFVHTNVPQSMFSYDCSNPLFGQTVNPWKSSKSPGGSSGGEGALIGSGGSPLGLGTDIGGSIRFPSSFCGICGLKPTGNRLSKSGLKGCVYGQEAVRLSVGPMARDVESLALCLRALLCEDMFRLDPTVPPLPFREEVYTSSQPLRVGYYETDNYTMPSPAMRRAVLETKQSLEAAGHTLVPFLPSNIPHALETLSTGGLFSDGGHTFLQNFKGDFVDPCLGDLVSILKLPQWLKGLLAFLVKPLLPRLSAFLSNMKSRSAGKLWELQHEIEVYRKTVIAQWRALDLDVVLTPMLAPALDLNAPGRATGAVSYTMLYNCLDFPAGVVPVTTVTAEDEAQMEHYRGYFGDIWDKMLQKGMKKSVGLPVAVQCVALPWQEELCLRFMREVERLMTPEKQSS
Outline: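 Membranes of COS-7 cells transiently overexpressing human FAAH, 1 ug protein per incubation, with 20 uM anandamide substrate including 10 nM 3H-anandamide tracer. Test compound at 10 uM. Remaining activity expressed as % of control, given as range, n = 2.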

Monoglyceride lipase = molecular target: T3, Monoglyceride lipase (Homo sapiens, UniProt Q99685); assay: Inhibition of human recombinant MAGL expressed in HEK293 cells using 2-AG as substrate; assay type: cell-based
T3 sequence (Q99685 whole entry): T1 sequence (whole entry)
Outline: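 Lysates of HEK293 cells transiently overexpressing human recombinant MAGL, 2.5 ug protein per incubation. 2-AG substrate at 50 uM.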

[3] = molecular target: T4, Fatty-acid amide hydrolase 1 (Homo sapiens, UniProt O00519); assay: Inhibition of human recombinant FAAH expressed in COS7 cells using anandamide as substrate; assay type: cell-based, COS-7
T4 sequence (O00519 whole entry): T2 sequence (whole entry)
Outline: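 Membranes of COS-7 cells transiently overexpressing human recombinant FAAH, 1 ug protein per incubation. Anandamide substrate at 20 uM, including 10 nM 3H-anandamide tracer (specific activity 60 […]/mmol).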

Homo sapiens = species on record: Homo sapiens; assay: Selectivity ratio of IC50 for human recombinant FAAH to IC50 for human recombinant MAGL

Structure (SMILES)	Activity [1] [%]	Activity [2] [%]	IC50 (Monoglyceride lipase; read-out: IC50) [nM]	IC50 ([3]; read-out: IC50) [nM]	IC50 ([3]; read-out: pIC50 (converted)) [nM]	Ratio IC50 (Homo sapiens)	IC50 (Monoglyceride lipase; read-out: pIC50 (converted)) [nM]
O=C(Nc1cccnc1)N1CCN(C(c2ccccc2)c2ccccc2)CC1	101	87					
O=C(N1CCN(C(c2ccccc2)c2ccccc2)CC1)n1cncn1			1.3	452	447		
COc1ccc(NC(=O)N2CCN(Cc3cccc(Oc4ccccc4)c3)CC2)cc1	78	56					
O=C(OCC(Cl)(Cl)Cl)N1CCC(C(O)(c2ccc3c(c2)OCO3)c2ccc3c(c2)OCO3)CC1	89	90					
O=C(N1CCN(C(c2ccccc2)c2ccccc2)CC1)n1ccnc1	51			2300	2290		
O=C(OCc1ccccc1)N1CCC(C(O)(c2ccc3c(c2)OCO3)c2ccc3c(c2)OCO3)CC1	92	92					
O=C(N1CCN(C(c2ccccc2)c2ccccc2)CC1)n1cnc(-c2ccccc2)c1	93	62					
O=C(Nc1ccccc1)N1CCN(C(c2ccccc2)c2ccccc2)CC1	62	88					
COc1ccc(NC(=O)N2CCN(C(c3ccccc3)c3ccccc3)CC2)cc1	86	89					
O=C(Nc1ccccc1)N1CCN(Cc2cccc(Oc3ccccc3)c2)CC1	98			3020	3020		
O=C(OC(C(F)(F)F)C(F)(F)F)N1CCN(Cc2cccc(Oc3ccccc3)c2)CC1		76	74				
CCOC(=O)N1CCN(C(=O)n2cncn2)CC1			1660	141	141		
O=C(N1CCN(Cc2cccc(Oc3ccccc3)c2)CC1)n1cncn1			0.6	2.7	2.69	4.5	
O=C(Oc1ccc([N+](=O)[O-])cc1)N1CCN(Cc2ccc(Oc3ccccc3)cc2)CC1		43	1100				
O=C(N1CCN(Cc2cccc(Oc3ccccc3)c2)CC1)n1nnc2cccnc21			5.5	23	22.9	4	
O=C(Nc1ccc(C(F)(F)F)cc1)N1CCN(C(c2ccccc2)c2ccccc2)CC1	96	86					
O=C(N1CCN(c2ccccc2)CC1)n1cncn1			132	6	6.03		
O=C(Nc1ccc([N+](=O)[O-])cc1)N1CCN(Cc2cccc(Oc3ccccc3)c2)CC1	102	98					

Structure (SMILES)	Activity [1] [%]	Activity [2] [%]	IC50 (Monoglyceride lipase; read-out: IC50) [nM]	IC50 ([3]; read-out: IC50) [nM]	IC50 ([3]; read-out: pIC50 (converted)) [nM]	Ratio IC50 (Homo sapiens)	IC50 (Monoglyceride lipase; read-out: pIC50 (converted)) [nM]
O=C(N1CCN(c2ccccc2)CC1)n1nnc2cccnc21			275	11	11.2		
O=C(N1CCN(Cc2cccc(Oc3ccccc3)c2)CC1)n1ccnc1			2840	15	15.5		
O=C(N1CCC(C(O)(c2ccc3c(c2)OCO3)c2ccc3c(c2)OCO3)CC1)n1cncn1				1620	1620	2320	0.692
O=C(Nc1ccccn1)N1CCN(C(c2ccccc2)c2ccccc2)CC1	94	87					
O=C(N1CCN(Cc2cccc(Oc3ccccc3)c2)CC1)n1nnc2ccccc21			7.8	89	89.1	10	
CCCCc1ccc(NC(=O)N2CCN(C(c3ccccc3)c3ccccc3)CC2)cc1	92	84					
O=C(N1CCC(C(c2ccc3c(c2)OCO3)c2ccc3c(c2)OCO3)CC1)n1cncn1			0.4	4800	4790	> 13000	
O=C(Oc1ccc([N+](=O)[O-])cc1)N1CCN(C(c2ccccc2)c2ccccc2)CC1		86	257				
O=C(N1CCN(C(c2ccc(F)cc2)c2ccc(F)cc2)CC1)n1cncn1			0.9	282	282		
O=C(N1CCN(Cc2ccc(Oc3ccccc3)cc2)CC1)n1ccnc1			660	3.4	17.4		
O=C(N1CCN(Cc2ccc(Oc3ccccc3)cc2)CC1)n1nnc2ccccc21			70	708	708		
O=C(Nc1ccc([N+](=O)[O-])cc1)N1CCN(C(c2ccccc2)c2ccccc2)CC1	58	84					
O=C(N1CCN(C(c2ccccc2)c2ccccc2)CC1)n1nnc2cccnc21			1.7	971	977		
O=C(Oc1ccc([N+](=O)[O-])cc1)N1CCN(C(c2ccc(F)cc2)c2ccc(F)cc2)CC1		85	347				
O=C(Oc1ccc([N+](=O)[O-])cc1)N1CCC(C(c2ccc3c(c2)OCO3)c2ccc3c(c2)OCO3)CC1		88	42				
O=C(Oc1ccc([N+](=O)[O-])cc1)N1CCC(=C(c2ccc3c(c2)OCO3)c2ccc3c(c2)OCO3)CC1	85	89					
CCOC(=O)N1CCN(C(=O)n2nnc3cccnc32)CC1			1910	231	229		
